# Data from publication PMC3683571 (Journal of the American Chemical Society, 2013).
# “Also recorded” adds a separate entry of the source.
# How the values were obtained:
# [1] = molecular target: PSMA (Homo sapiens, UniProt Q04609); experiment: Biosensing; type: binding
# Summary of the method: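 Virus-PEDOT films, with ligand-displaying phage either unwrapped or wrapped with a chemically synthesized ligand wrapper, were exposed to a series of PSMA dimer concentrations. The read-out was relative impedance change (ΔR/Ro) versus frequency, with noise taken as the SD of five impedance measurements. Controls were films with control phage, ligand-free films, and films with wrapper alone; transferrin receptor served as a specificity target. Kd, Hill n and LOD came from Hill fits.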
# [2] = tested on: PSMA dimer; experiment: Phage-based ELISA, binding to PSMA dimer; conditions: as shown in Figure 1
# [3] = in previous studies, no reference given; cited from earlier work
# [4] = tested on: PSMA monomer; experiment: Phage-based ELISA, binding to PSMA monomer; conditions: Figure 1, standard error (n = 3)
# PSMA, sequence (Q04609 whole entry): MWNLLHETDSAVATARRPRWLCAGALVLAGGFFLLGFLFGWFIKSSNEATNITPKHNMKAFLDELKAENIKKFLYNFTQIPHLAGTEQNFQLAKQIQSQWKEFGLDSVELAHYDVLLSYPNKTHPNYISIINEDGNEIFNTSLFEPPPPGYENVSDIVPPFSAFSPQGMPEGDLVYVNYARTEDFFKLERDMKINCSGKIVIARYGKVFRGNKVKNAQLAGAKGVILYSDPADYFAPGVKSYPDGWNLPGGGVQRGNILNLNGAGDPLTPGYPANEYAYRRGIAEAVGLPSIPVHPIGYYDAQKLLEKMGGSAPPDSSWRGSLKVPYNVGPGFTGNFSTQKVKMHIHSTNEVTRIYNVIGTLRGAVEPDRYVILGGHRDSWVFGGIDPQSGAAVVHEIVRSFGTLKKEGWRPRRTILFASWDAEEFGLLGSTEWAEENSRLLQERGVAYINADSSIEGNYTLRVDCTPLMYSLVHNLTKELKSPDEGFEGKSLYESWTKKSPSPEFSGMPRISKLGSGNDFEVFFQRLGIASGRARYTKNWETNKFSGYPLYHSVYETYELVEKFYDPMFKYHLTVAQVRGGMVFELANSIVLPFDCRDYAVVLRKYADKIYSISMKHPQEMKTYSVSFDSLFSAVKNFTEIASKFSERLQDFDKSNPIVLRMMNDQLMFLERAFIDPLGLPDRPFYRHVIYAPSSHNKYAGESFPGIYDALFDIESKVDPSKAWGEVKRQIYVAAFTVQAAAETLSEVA
Sequence,solubility in water [3],binding to the PSMA monomer (ELISA) [4],further results
CALCEFLG [KCS-1],,,"binding to PSMA / change in impedance, negative controls ([1]; EIS, PBF-Tween buffer, PEDOT films): no significant binding to PSMA; also recorded: negligible change in impedance caused by the wrapper"
CALCEFLG [compound 1],limited solubility in water,,"apparent affinity for PSMA, peptide 1 versus peptide 2 [2]: much lower apparent affinity for PSMA than peptide 2"
CALCEFLG [phage-1],,Neither phage-displayed ligand binds with significant affinity to the PSMA monomer,
SECVEVFQNSCDW [compound 2],limited solubility in water,,
SECVEVFQNSCDW [phage-2],,Neither phage-displayed ligand binds with significant affinity to the PSMA monomer,"LOD (calculated) ([1]; PBF, defined as 3x over background signal, calculated from line fits to the data in Figure 4F): 6 nM; cooperative binding ([1]; from n-values obtained >1, Hill fit, PBF): can access cooperative binding"
